According to the EternaBench riboswitch data:

System: MS2 coat protein
Assay: apparent Kd, MS2 coat protein; higher = weaker binding; RNA-MaP array; FMN 200 µM where present
Summary of the method: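 Green signal was scaled to red-channel RNA signal and control-cluster median Fmax, and the apparent Kd was taken as the median of filtered per-cluster binding-curve fits. The binding series used SNAP-549-labelled MS2 coat protein from 0.7 or 1.5 nM, doubling to 3 µM, on designs transcribed by stalled E. coli RNA polymerase on Illumina sequencing-chip clusters. Each series ran without and then with constant ligand in 100 mM Tris-HCl pH 7.5, 80 mM KCl, 4 mM MgCl2, BSA, DTT, yeast tRNA and Tween-20.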

[1] = designed as: OFF switch for flavin mononucleotide, no ligand
[2] = ligand present: flavin mononucleotide, designed as: OFF switch for flavin mononucleotide
[3] = designed as: ON switch for flavin mononucleotide, no ligand
[4] = ligand present: flavin mononucleotide, designed as: ON switch for flavin mononucleotide

| Sequence | apparent Kd [1] [µM] | apparent Kd [2] [µM] | apparent Kd [3] [µM] | apparent Kd [4] [µM] |
| --- | --- | --- | --- | --- |
| AAGUAGGGAGGAUAUACAUGGAUAUACAUUCAUGUGGACCUACAUGAGGAUCACCCAUGUAGAAGGCCCUAAUA | 0.0371 | 0.0435 |  |  |
| ACAGCACGAGGAUAUACAUGAGGAUCACCCAUGUCUGAGGGAAGGCGAACGCCCUUGUGUAGAAGGCGUUGAUC | 0.0914 | 0.112 |  |  |
| AGCUUCGAAGGAUAUCCAGGUCCAGACAUGAGGAUCACCCAUGUGGUGAAGACGUUACCCGGAGAAGGUUGUGAGU | 0.0705 | 0.0617 |  |  |
| GGGAGUCUACAUGAGGAUCACCCAUGUGGUCCAGCAGGAACACAGGAUAUCCAAUGAGAUUCUCGGGAGAAGGGUGAAUGCUUA |  |  | 0.107 | 0.174 |
| AUCAGCUCGUGAGGAUAUACAUCACUGCUUCGGCAGUGUGGUAAGGUCACAUGAGGAUCACCCAUGUAGAAGGCACGAGCUGAU | 0.0131 | 0.279 |  |  |
| GCGCUUAUACAGAAGGCCAUAUACAUGAGGAUCACCCAUGUUAUUUGGUGGAGGAUAUGUUUAUUAUUACAGGUAGAUGAGCGC |  |  | 0.0063 | 0.00572 |
| CGAGUGUAAGGAUAUUCGGCACUAGGGACCACCCUAGUGUAGAAGAAGGUACAUGAGGAUCACCCAUGUGGUUA | 0.369 | 0.428 |  |  |
| AUACUCAUGUAAGGAUAUGCAGCCGUCUCGGCUGCAGAAGGUACUAUAAUACAUGAGGAUCACCCAUGUCUCUCGCAUUGCGAG |  |  | 0.562 | 0.0937 |
| CCCACGCAUGAGAAGGGACAGGCGUGCAAUUCGACAUGAGGAUCACCCAUGUCAGGAUAUCAGUUAAGGUGGGCAGAACCAAUG | 0.0169 | 0.0767 |  |  |
| CCGGAAUUACAGGAUAUAGGAGUCGAUAGACACCUAGAAGGGUAGACAUGAGGAUCACCCAUGUGUCCUACCGG | 0.273 | 0.182 |  |  |
| ACAUGAGGAUGAGGAUAUUCAUACAUGAGGAUAGAAGAAGGCAUACAUGAGGAUCACCCAUGUAUACACAUGAGGAUCUCCCAU | 0.0255 | 0.0305 |  |  |
| GUAUUAAAGAUCCAUUUUUACAACAUGAGGAUCACCCAUGUGCAGGAUAUCGUGUGUUUUAUAUUCGAGAAGGGCAAAUUCAUU | 0.0518 | 0.109 |  |  |
| UUUUAACAUGAGGAUCACCCAUGUGAGGAUAUCGAAAUUUAUAUUAAUAUUAAUUUAACGAGAAGGCACAUUUU | 0.101 | 0.0937 |  |  |
| AUCAGCUCGUCAGGAUAUACGUCACUGCGUCAGCAGUGUGGUAAGAUCACAUGAGGAUCACCCAUGUAGAAGGGAAGAGCUGAU | 0.0151 | 0.232 |  |  |
| UGAUAGGACAGAGGAUAUACGUGCUAGAGAUACUAGCUAAUAAUCCUUACAUGAGGAUCACCCAUGUAGAAGGCUGUCCUAUCU | 0.0195 | 0.0455 |  |  |
| UGAUAGGACAGAGGAUAUACGGCUAGGAGAUACUAGCUACUAUUCCUCACAUGAGGAUCACCCAUGUAGAAGGCUGUCCUAUCU | 0.0169 | 0.148 |  |  |
| UUUUUAUAACAAGGAUAUACUAAACAUGAGGAUCACCCAUGUAAUAUUAUGAGUGAGAGAGAUAAGUAGAAGGUGUAUUAUUUU | 0.1 | 0.137 |  |  |
| GGGCCCGGAGGAUAUACAUGAGGAUCACCCAUGUAGGGCUCGGGUAUUUCUGGGUCUUGUAGAAGGCCGGGCCC | 0.016 | 0.0228 |  |  |
| CGCCGCACCGGCCUGCGGCAGGGUCAGGAUAUACAUGAGGAUCACCCAUGUGAACGGUGCCCAAUGUAGAAGGGACGAAAAGAA | 0.0178 | 0.0395 |  |  |
| CGUUGUUCCGCAGGAUAUGCAUUGGAUUACAAUGCAGAAGGGCGAUAACAUGAGGAUCACCCAUGUGUGGACAAUAAGGAAGAG |  |  | 0.811 | 0.0621 |
| GGUACUCAAAGAGUACCUAUACGAACAUGAGGAUCACCCAUGUAGGAUAUGCUACUCAAAGAGUAGCAGAAGGACAUGUGCCUA | 0.0186 | 0.108 |  |  |
| AAGUGGUUUAUAUAUAUAGAAAUCAGAAGGCGUGACAUGAGGAUCACCCAUGUGUUCAGUCAUGACGAGGAUAUGACUAAUUGU | 0.0699 | 0.0854 |  |  |
| AUGAGUAAAGCAGGAUAUCUAUUGUCUCAGUAACAUGAGGAUCACCCAUGUAGAGAAGGGCUAAGUCUUACUCUUCGGAGAUGA | 0.0123 | 0.0134 |  |  |
| ACAUGAUAUGUAGGAUAUCACAACAUGAGUUUUAAAAUUGUAAUUUAGGAUUGAGAAGGACAUUUACAUGAGGAUCACCCAUGU | 0.0186 | 0.0147 |  |  |

| Sequence | apparent Kd [1] [µM] | apparent Kd [2] [µM] | apparent Kd [3] [µM] | apparent Kd [4] [µM] |
| --- | --- | --- | --- | --- |
| GAGUAGUUGGAAGGAUAUCGAUUGUUAUAGAAUCGAGAAGGUCCUAACAUGAGGAUCACCCAUGUAGGACUAUUCCUGUGUAUC |  |  | 0.0113 | 0.00964 |
| UGAUAGGACAGAGGAUAUACGUGCUAGAGAUACUAGCAAAGUUUCUUGACAUGAGGAUCACCCAUGUAGAAGGCUGUCCUAUCU | 0.00574 | 0.0123 |  |  |
| UAUAUAAUUAAGAGCUGGAACUCAACAUGAGGAUCACCCAUGUAGGAUAUCAGCACGAUAAGUGCUGAGAAGGACAUCCAGCUC | 0.0166 | 0.0178 |  |  |
| CUGCUGGAGCUUUGCUUUAGUCGUACAUGAGGAUCACCCAUGUAGGAUAUGGUAGGCUAUGCUUACUAGAAGGAUAGAGUGGUC | 0.0623 | 0.0322 |  |  |
| CGUAUCGAAGAAGGAUAUCGCAACGACAGCUAGGGCUAUUCUCAACAUGAGGAUCACCCAUGUUGCGAGAAGGUCUGCUAUGCG | 0.0279 | 0.0505 |  |  |
| AAUAUAGAGCUGGAAAUAAAACUCACAUGAGGAUCACCCAUGUAGGAUAUCAGCACGAUAAGUGCUGAGAAGGACAUCCAGCUC | 0.0152 | 0.0152 |  |  |
| UUCAAUCACAUAGGAUAUAGAAUAUUAUUUUUUUACAUGAGGAUCACCCAUGUUUUAUUGGGUUUCUAGAAGGAUGAGUUAUUA |  |  | 0.451 | 0.289 |
| CUGAGCAAUCAAGGAUAUCACGUCGAUUAGACGUGAGAAGGUGAUCAUCACAUGAGGAUCACCCAUGUGUUACAUGGAGCUCAG |  |  | 1.17 | 0.218 |
| AGAAGGCUACAGAAGGGACACACACGGCGGGAGUCAGGAUAUGUAGAGAAAACGUUACAUGAGGAUCACCCAUGUAGACCUUCC |  |  | 0.123 | 0.0199 |
| AUAUUCUAGAUAGGAUAUACUGAGGUUGAAUGGGUAGAAGGAUCGUGAGAGUGGACUACAUGAGGAUCACCCAUGUUGUUUAUU |  |  | 0.0616 | 0.059 |
| UUUUUUGUACAAGGAUAUCUAUUAUAUUCACGUCCUACAUGAGGAUCACCCAUGUUAUAUAUUUUAGAGAAGGUGUAUUGUCUG |  |  | 0.0317 | 0.0355 |
| CUAGCAACAUGAGGAUCACCCAUGUAGGAUAUCGCUAUUGUAAUCAUGAAACAUGAUUACAAUAGCGAGAAGGACAUAUGCUAA | 0.00796 | 0.0108 |  |  |
| ACAAGAUCAGGAUAUACAUGAGGAUCACCCAUGUGUAUCAAAAGGGAACUUUCUUAAUGUAGAAGGGAUCUUGU | 0.0147 | 0.0223 |  |  |
| GCCAUCGCAUGAGGAUAUGCUCCCGUUUCGGGAGCAGAAGGCAUGUCACAAGACAUGAGGAUCACCCAUGUAGAUAAGAUGGCA |  |  | 0.257 | 0.00949 |
| UCUUAUUGAGGAUAUACAUUAAUUUACAUGAGGAUCACCCAUGUUCUUCAAUGUAUAUAUGUAGAAGGCAGAAGAA | 0.0185 | 0.042 |  |  |
| CGCUAAUUAAUUAUAUUAAUUGUACAGGAUAUGUAACAUGAGGAUCACCCAUGUAUUGGGUUUAAACAGAAGGGUAUAUUAGCG | 0.425 | 0.112 |  |  |
| AGGAUAAGAAGAACUAUCCAUUGUACAGAAGGCCAACAUGAGGAUCACCCAUGUAAGAAAAGGAUGGAGGAUAUGUAUAGGGCC |  |  | 0.0373 | 0.0198 |
| CACUCGUGUCUAGGAUAUGAGUGACAAGCACGAGAUUUUCUCGACGCUAGCUCAGAAGGAGACAUGAGGAUCACCCAUGUAAGG | 0.0853 | 0.0166 |  |  |
| AAAAAGUCAGGAUAUCGAAAAAAAAAAAAAAAAAAAAAAAACGAGAAGGGACAUGAGGAUCACCCAUGUAAAAA | 0.0637 | 0.0696 |  |  |
| GGAUAUGUCGUCUACAUGAGGAUCACCCAUGUUGAUAAACAUGAGGAUAUUGAUAAGAAUUGUAUCGAGAAGGUAUGUAGGUCC |  |  | 0.106 | 0.0895 |
| ACAUGAGGAUCACCCAUGUUCACAUAGGAUAUUGAUUUUAUUGGUUUUAGAAUAGUAAUUAACCUCAAGAAGGAUGCCAGUUCU |  |  | 0.014 | 0.0112 |
| CUGCUGGAGCUUUGCUUUAGUCGUACAUGAGGAUCACCCAUGUAGGAUAUGGUGGGCUUUGCUUACUAGAAGGAUAGAGUGGUC | 0.0499 | 0.0363 |  |  |
| UGUUUUGUACAUGAGGAUCACCCAUGUUAAUAUGUGGUAGUCAGAAGGCAUUGUUUGAGAUAUUAUGAGGAUAUGAUUAGUCUG |  |  |  | 0.0439 |
| GGUCCACAUGAGGAUCACCCAUGUCAGGAUAUACACGGCACUAUAAUAAGUGCCACCCGUAGAAGGGACGCUGG | 0.0172 | 0.0385 |  |  |
